Laboratory results reported in ChEMBL document CHEMBL1124057, “Synthesis of arginine-vasopressins, modified in positions 1 and 2, as antagonists of the vasopressor response to the parent hormone” (J Med Chem, 1988).
*1 amine or outer side, *2 acyl side, *3 side chain or, on linkers, in order; H or OH if unused. Where a SMILES comes first, the peptide text is derived from it. Bridges are numbered along the chain shown (N, C = ends). [ ]: non-standard residue; d: D form. X9 = O=C(CC1(S[*:3])CCC(c2ccccc2)CC1)[C@H](Cc1ccc(O)cc1)N([C@@H](Cc1ccccc1)C(=O)[*:2])[*:1]; X5 = CN1CCC(CC(=O)[C@H](Cc2ccc(O)cc2)N([C@@H](Cc2ccccc2)C(=O)[*:2])[*:1])(S[*:3])CC1; X8 = CC1CCC(CC(=O)[C@H](Cc2ccc(O)cc2)N([C@@H](Cc2ccccc2)C(=O)[*:2])[*:1])(S[*:3])CC1; X1 = CC(C)(C)C1CCC(CC(=O)[*:1])(S[*:2])CC1; X4 = O=C(CC1(S[*:2])CCC(c2ccccc2)CC1)[*:1]; X2 = CC1CCC(CC(=O)[*:1])(S[*:2])CC1; X3 = CN1CCC(CC(=O)[*:1])(S[*:2])CC1; X6 = O=C(CC1(S[*:2])CCCCC1)[*:1]

Assays:
Rattus norvegicus [1] = assay: Antidiuretic potency was tested in rat by intravenous injection and the change of conductivity of secreted urine was measured (antagonistic experiment); assay type: functional
Procedure, shortened: (§1)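 Antidiuretic assay in anesthetized female Sprague-Dawley rats, with compounds given by intravenous injection. The change in conductivity of secreted urine was the effect parameter in both agonist and antagonist runs. Arginine-vasopressin (408 IU/mg) was the standard for agonism and the agonist in antagonism runs.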

Rattus norvegicus [2] = assay: Antidiuretic potency was tested in rat by intravenous injection and the change of conductivity of secreted urine was measured (agonistic experiment); assay type: functional; procedure, shortened: as §1
Rattus norvegicus [3] = species on record: Rattus norvegicus; assay: Antagonist activity expressed as the effective dose that reduces the response to 2x units to equal response to 1x units of agonist (vasopressor assay); assay type: functional
Procedure, shortened: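 Vasopressor antagonism measured in anesthetized, dibenamine-treated rats, with arginine-vasopressin (408 IU/mg) as the challenging agonist. Potency is given as the effective dose (ED), the antagonist dose in nmol/kg body weight.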

Rattus norvegicus [4] = assay: Agonistic activity was determined according to a four-point dosage schedule in anesthetized rat (vasopressor assay); assay type: functional
Rattus norvegicus [5] = assay: Antidiuretic potency was tested in rat by intravenous injection and the change of conductivity of secreted urine was measured (antagonistic experiment); Weak, inconsistent; assay type: functional, organism-based; procedure, shortened: as §1
[6] = The time for complete recovery of the AVP effect was measured; assay type: ADME

| SMILES | Agonism (Rattus norvegicus [2]) | ED (Rattus norvegicus [3]) | Agonism (Rattus norvegicus [4]) | Time [6] | other results |
| --- | --- | --- | --- | --- | --- |
| CN1CCC2(CC1)CC(=O)[C@H](Cc1ccc(O)cc1)N[C@@H](Cc1ccccc1)C(=O)N[C@@H](CCC(N)=O)C(=O)N[C@@H](CC(N)=O)C(=O)N[C@H](C(=O)N1CCC[C@H]1C(=O)N[C@@H](CCCN=C(N)N)C(=O)NCC(N)=O)CSS2 (H-[X5]QNCPRG-NH2; disulfide 1-4) | 0.87 IU mg-1 | 0 nmol/kg | 0.4 IU mg-1 | – | Antagonism (Rattus norvegicus [1]): 0 |
| CC1CCC2(CC1)CC(=O)[C@H](Cc1ccc(O)cc1)N[C@@H](Cc1ccccc1)C(=O)N[C@@H](CCC(N)=O)C(=O)N[C@@H](CC(N)=O)C(=O)N[C@H](C(=O)N1CCC[C@H]1C(=O)N[C@@H](CCCN=C(N)N)C(=O)NCC(N)=O)CSS2 (some centres undefined) (H-[X8]QNCPRG-NH2; disulfide 1-4) | – | – | – | – | Antagonism (Rattus norvegicus [5]): Weak |
| NC(=O)CC[C@@H]1NC(=O)[C@H](Cc2ccccc2)N[C@@H](Cc2ccc(O)cc2)C(=O)CC2(CCC(c3ccccc3)CC2)SSC[C@@H](C(=O)N2CCC[C@H]2C(=O)N[C@@H](CCCN=C(N)N)C(=O)NCC(N)=O)NC(=O)[C@H](CC(N)=O)NC1=O (some centres undefined) (H-[X9]QNCPRG-NH2; disulfide 1-4) | – | – | – | – | Antagonism (Rattus norvegicus [5]): Weak |
| COc1ccc(C[C@@H]2NC(=O)CC3(CCC(C(C)(C)C)CC3)SSC[C@@H](C(=O)N3CCC[C@H]3C(=O)N[C@@H](CCCN=C(N)N)C(=O)NCC(N)=O)NC(=O)[C@H](CC(N)=O)NC(=O)[C@H](CCC(N)=O)NC(=O)[C@H](Cc3ccccc3)NC2=O)cc1 (some centres undefined) (Y(Me)FQNCPRG-NH2; linker N-5 via X1) [listing 1 of 2 here] | – | – | – | > 115 min | – |
| COc1ccc(C[C@@H]2NC(=O)CC3(CCC(C(C)(C)C)CC3)SSC[C@@H](C(=O)N3CCC[C@H]3C(=O)N[C@@H](CCCN=C(N)N)C(=O)NCC(N)=O)NC(=O)[C@H](CC(N)=O)NC(=O)[C@H](CCC(N)=O)NC(=O)[C@H](Cc3ccccc3)NC2=O)cc1 (some centres undefined) (Y(Me)FQNCPRG-NH2; linker N-5 via X1) [listing 2 of 2 here] | 0.095 IU mg-1 | 1 nmol/kg | 0 IU mg-1 | – | Antagonism (Rattus norvegicus [1]): 0 |
| COc1ccc(C[C@@H]2NC(=O)CC3(CCC(C)CC3)SSC[C@@H](C(=O)N3CCC[C@H]3C(=O)N[C@@H](CCCN=C(N)N)C(=O)NCC(N)=O)NC(=O)[C@H](CC(N)=O)NC(=O)[C@H](CCC(N)=O)NC(=O)[C@H](Cc3ccccc3)NC2=O)cc1 (some centres undefined) (Y(Me)FQNCPRG-NH2; linker N-5 via X2) [listing 1 of 2 here] | – | – | – | > 140 min | – |
| COc1ccc(C[C@@H]2NC(=O)CC3(CCC(C)CC3)SSC[C@@H](C(=O)N3CCC[C@H]3C(=O)N[C@@H](CCCN=C(N)N)C(=O)NCC(N)=O)NC(=O)[C@H](CC(N)=O)NC(=O)[C@H](CCC(N)=O)NC(=O)[C@H](Cc3ccccc3)NC2=O)cc1 (some centres undefined) (Y(Me)FQNCPRG-NH2; linker N-5 via X2) [listing 2 of 2 here] | 0.7 IU mg-1 | 1.5 nmol/kg | 0 IU mg-1 | – | Antagonism (Rattus norvegicus [1]): 0 |
| COc1ccc(C[C@@H]2NC(=O)CC3(CCN(C)CC3)SSC[C@@H](C(=O)N3CCC[C@H]3C(=O)N[C@@H](CCCN=C(N)N)C(=O)NCC(N)=O)NC(=O)[C@H](CC(N)=O)NC(=O)[C@H](CCC(N)=O)NC(=O)[C@H](Cc3ccccc3)NC2=O)cc1 (Y(Me)FQNCPRG-NH2; linker N-5 via X3) [listing 1 of 2 here] | – | – | – | 110 min | – |
| COc1ccc(C[C@@H]2NC(=O)CC3(CCN(C)CC3)SSC[C@@H](C(=O)N3CCC[C@H]3C(=O)N[C@@H](CCCN=C(N)N)C(=O)NCC(N)=O)NC(=O)[C@H](CC(N)=O)NC(=O)[C@H](CCC(N)=O)NC(=O)[C@H](Cc3ccccc3)NC2=O)cc1 (Y(Me)FQNCPRG-NH2; linker N-5 via X3) [listing 2 of 2 here] | 0.23 IU mg-1 | 3.6 nmol/kg | 0 IU mg-1 | – | – |
| COc1ccc(C[C@@H]2NC(=O)CC3(CCC(c4ccccc4)CC3)SSC[C@@H](C(=O)N3CCC[C@H]3C(=O)N[C@@H](CCCN=C(N)N)C(=O)NCC(N)=O)NC(=O)[C@H](CC(N)=O)NC(=O)[C@H](CCC(N)=O)NC(=O)[C@H](Cc3ccccc3)NC2=O)cc1 (some centres undefined) (Y(Me)FQNCPRG-NH2; linker N-5 via X4) [listing 1 of 2 here] | – | – | – | > 180 min | – |
| COc1ccc(C[C@@H]2NC(=O)CC3(CCC(c4ccccc4)CC3)SSC[C@@H](C(=O)N3CCC[C@H]3C(=O)N[C@@H](CCCN=C(N)N)C(=O)NCC(N)=O)NC(=O)[C@H](CC(N)=O)NC(=O)[C@H](CCC(N)=O)NC(=O)[C@H](Cc3ccccc3)NC2=O)cc1 (some centres undefined) (Y(Me)FQNCPRG-NH2; linker N-5 via X4) [listing 2 of 2 here] | 1.6 IU mg-1 | 2 nmol/kg | 0 IU mg-1 | – | – |
| COc1ccc(C[C@@H]2NC(=O)CC3(CCCCC3)SSC[C@@H](C(=O)N3CCC[C@H]3C(=O)N[C@@H](CCCN=C(N)N)C(=O)NCC(N)=O)NC(=O)[C@H](CC(N)=O)NC(=O)[C@H](CCC(N)=O)NC(=O)[C@H](Cc3ccccc3)NC2=O)cc1 (Y(Me)FQNCPRG-NH2; linker N-5 via X6) [listing 1 of 2 here] | – | – | – | 126 min | – |
| COc1ccc(C[C@@H]2NC(=O)CC3(CCCCC3)SSC[C@@H](C(=O)N3CCC[C@H]3C(=O)N[C@@H](CCCN=C(N)N)C(=O)NCC(N)=O)NC(=O)[C@H](CC(N)=O)NC(=O)[C@H](CCC(N)=O)NC(=O)[C@H](Cc3ccccc3)NC2=O)cc1 (Y(Me)FQNCPRG-NH2; linker N-5 via X6) [listing 2 of 2 here] | – | – | 0 IU mg-1 | – | – |
| CC(C)(C)C1CCC2(CC1)CC(=O)N[C@@H](Cc1ccc(O)cc1)C(=O)N[C@@H](Cc1ccccc1)C(=O)N[C@@H](CCC(N)=O)C(=O)N[C@@H](CC(N)=O)C(=O)N[C@H](C(=O)N1CCC[C@H]1C(=O)N[C@@H](CCCN=C(N)N)C(=O)NCC(N)=O)CSS2 (some centres undefined) (YFQNCPRG-NH2; linker N-5 via X1) [listing 1 of 2 here] | – | – | – | 125 min | – |
| CC(C)(C)C1CCC2(CC1)CC(=O)N[C@@H](Cc1ccc(O)cc1)C(=O)N[C@@H](Cc1ccccc1)C(=O)N[C@@H](CCC(N)=O)C(=O)N[C@@H](CC(N)=O)C(=O)N[C@H](C(=O)N1CCC[C@H]1C(=O)N[C@@H](CCCN=C(N)N)C(=O)NCC(N)=O)CSS2 (some centres undefined) (YFQNCPRG-NH2; linker N-5 via X1) [listing 2 of 2 here] | 0.13 IU mg-1 | 2 nmol/kg | 0.04 IU mg-1 | – | Antagonism (Rattus norvegicus [1]): 0 |
| CC1CCC2(CC1)CC(=O)N[C@@H](Cc1ccc(O)cc1)C(=O)N[C@@H](Cc1ccccc1)C(=O)N[C@@H](CCC(N)=O)C(=O)N[C@@H](CC(N)=O)C(=O)N[C@H](C(=O)N1CCC[C@H]1C(=O)N[C@@H](CCCN=C(N)N)C(=O)NCC(N)=O)CSS2 (some centres undefined) (YFQNCPRG-NH2; linker N-5 via X2) [listing 1 of 2 here] | – | – | – | 214 min | – |
| CC1CCC2(CC1)CC(=O)N[C@@H](Cc1ccc(O)cc1)C(=O)N[C@@H](Cc1ccccc1)C(=O)N[C@@H](CCC(N)=O)C(=O)N[C@@H](CC(N)=O)C(=O)N[C@H](C(=O)N1CCC[C@H]1C(=O)N[C@@H](CCCN=C(N)N)C(=O)NCC(N)=O)CSS2 (some centres undefined) (YFQNCPRG-NH2; linker N-5 via X2) [listing 2 of 2 here] | 0.14 IU mg-1 | 1.04 nmol/kg | 0 IU mg-1 | – | – |
| NC(=O)CC[C@@H]1NC(=O)[C@H](Cc2ccccc2)NC(=O)[C@H](Cc2ccc(O)cc2)NC(=O)CC2(CCC(c3ccccc3)CC2)SSC[C@@H](C(=O)N2CCC[C@H]2C(=O)N[C@@H](CCCN=C(N)N)C(=O)NCC(N)=O)NC(=O)[C@H](CC(N)=O)NC1=O (some centres undefined) (YFQNCPRG-NH2; linker N-5 via X4) [listing 1 of 2 here] | – | – | – | > 180 min | – |
| NC(=O)CC[C@@H]1NC(=O)[C@H](Cc2ccccc2)NC(=O)[C@H](Cc2ccc(O)cc2)NC(=O)CC2(CCC(c3ccccc3)CC2)SSC[C@@H](C(=O)N2CCC[C@H]2C(=O)N[C@@H](CCCN=C(N)N)C(=O)NCC(N)=O)NC(=O)[C@H](CC(N)=O)NC1=O (some centres undefined) (YFQNCPRG-NH2; linker N-5 via X4) [listing 2 of 2 here] | 0.44 IU mg-1 | 2 nmol/kg | 0 IU mg-1 | – | – |
